Source: publication PMC2810120 (Chemical biology & drug design, 2009)
Non-standard residues stand in square brackets, D forms with d. Residues, ends and D or L forms follow the SMILES beside them. *: point of attachment. pS = N[C@@H](COP(=O)(O)O)C(=O)O; pNA = O=[N+]([O-])c1ccc(N*)cc1

Key:
human Pin1 (human) = human Pin1 (human) (UniProt Q13526); assay: NMR titration
Plasma stability assay = type: in vitro ADME; details: rat plasma, 37 °C, 20 μM, after 30 min
How it was run: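 Test compound at 20 μM final is incubated in fresh rat plasma at 37 °C. Samples are stopped at 0, 30 and 60 min with two volumes of methanol containing internal standard, then protein is precipitated and samples centrifuged for LC-MS. % parent remaining is taken against the 0 min sample from peak-area ratios to the internal standard. Run in duplicate with a plasma-labile positive control.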

[1] = Parallel artificial membrane permeation assay; type: in vitro ADME; details: 100 μM compound, pH 7.2, acceptor concentration after 8 h
How it was run: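 Lipid-impregnated hydrophobic filter (lipid applied in chloroform, solvent fully evaporated) separates donor from acceptor wells of phosphate buffer pH 7.2. Test compound is added at 100 μM to the donor side, with stock DMSO <5%. A membrane-free equilibrium well is run in parallel. Acceptor and equilibrium concentrations are measured by LC-MS AUC. % flux is the acceptor concentration after 8 h relative to the membrane-free reference well.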

UniProt Q13526, sequence (Q13526 whole entry): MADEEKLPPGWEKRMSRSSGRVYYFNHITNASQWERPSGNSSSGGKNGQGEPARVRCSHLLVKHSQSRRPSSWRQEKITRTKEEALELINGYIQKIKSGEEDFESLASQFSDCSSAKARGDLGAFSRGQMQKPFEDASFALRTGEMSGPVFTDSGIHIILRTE

Kd (human Pin1 (human)) | Compound | plasma stability (Plasma stability assay) | PAMPA FLUX (%) [1]
323 µM | Pintide (peptide) |  | 
 | N=C(N)NCCC[C@H](NC(=O)[C@@H]1CCCN1C(=O)[C@H](COP(=O)(O)O)NC(=O)[C@H](Cc1ccc(O)cc1)NC(=O)[C@H](Cc1ccccc1)NC(=O)[C@@H](N)Cc1c[nH]c2ccccc12)C(=O)Nc1ccc([N+](=O)[O-])cc1 [Pintide] (H-WFY[pS]PR-pNA; N-terminus and C-terminus assumed) | rapidly degraded | 14%
